Consider 2 compounds from ChEMBL document CHEMBL1149252, “Synthesis and structure-activity relationships of 4-alkynyloxy phenyl sulfanyl, sulfinyl, and sulfonyl alkyl hydroxamates as tumor necrosis factor-alpha converting enzyme and matrix metalloproteinase inhibitors” (J Med Chem, 2004).

The target of test [1] is Collagenase 3 (Homo sapiens, UniProt P45452). Briefly: Inhibition of MMP13 at 10 uM. The essentials:
(§1)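 Cell-free assay on isolated enzyme (MMP-1, MMP-9, MMP-13 or TACE). Percent inhibition was read at a single 10 μM inhibitor concentration, with samples run in triplicate and the mean reported. Full dose-response curves were generated only where inhibition at 10 μM reached 60%.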

In test [2] the test system is Mus musculus. Nature of the test: Inhibition of LPS-stimulated TNFalpha production in mouse model at 100 mg/kg, po at 1 hrs. In kind it is functional. The essentials:
(§2)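 Mice received the compound orally. LPS was injected 30 min after dosing. Blood was drawn 1 h after LPS, and serum TNF-α was measured by ELISA. Results are expressed as % inhibition of LPS-induced TNF-α.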

For test [3], the system named is Mus musculus. Nature of the test: Inhibition of LPS-stimulated TNFalpha production in mouse model at 10 mg/kg, po. In kind it is functional, organism-based. Set-up: dose 10 mg/kg. An outline of the steps:
as §2

The target of test [4] is Interstitial collagenase (Homo sapiens, UniProt P03956). Briefly: Inhibition of MMP1 at 10 uM. The essentials:
as §1

Test [5] has as its system THP-1. Nature of the test: Inhibition of LPS-stimulated TNFalpha production in human THP1 cells at 3 uM by ELISA. In kind it is functional.
Test [6] relates to Mus musculus. Nature of the test: Inhibition of LPS-stimulated TNFalpha production in mouse model at 100 mg/kg, po at 12 hrs. In kind it is functional.
For test [7], the target named is Matrix metalloproteinase-9 (Homo sapiens, UniProt P14780). Briefly: Inhibition of MMP9 at 10 uM. An outline of the steps:
as §1

Test [8] relates to Mus musculus. Nature of the test: Inhibition of LPS-stimulated TNFalpha production in mouse model at 10 mg/kg, po at 12 hrs. Set-up: dose 10 mg/kg. In kind it is functional, organism-based.
Test [9] concerns Mus musculus. Nature of the test: Inhibition of LPS-stimulated TNFalpha production in mouse model at 10 mg/kg, po at 1 hrs. In kind it is functional. The essentials:
as §2

The term inhibition denotes the share of the control response that was lost under treatment. A higher inhibition goes with strong suppression. In general, inhibition in vivo refers to how much of the control response was suppressed. A high value points to strong suppression.

Structures are written as SMILES. Active and inactive are the calls of the source. No cut-off for these calls is given here.

Chain of Interstitial collagenase (P03956 whole entry): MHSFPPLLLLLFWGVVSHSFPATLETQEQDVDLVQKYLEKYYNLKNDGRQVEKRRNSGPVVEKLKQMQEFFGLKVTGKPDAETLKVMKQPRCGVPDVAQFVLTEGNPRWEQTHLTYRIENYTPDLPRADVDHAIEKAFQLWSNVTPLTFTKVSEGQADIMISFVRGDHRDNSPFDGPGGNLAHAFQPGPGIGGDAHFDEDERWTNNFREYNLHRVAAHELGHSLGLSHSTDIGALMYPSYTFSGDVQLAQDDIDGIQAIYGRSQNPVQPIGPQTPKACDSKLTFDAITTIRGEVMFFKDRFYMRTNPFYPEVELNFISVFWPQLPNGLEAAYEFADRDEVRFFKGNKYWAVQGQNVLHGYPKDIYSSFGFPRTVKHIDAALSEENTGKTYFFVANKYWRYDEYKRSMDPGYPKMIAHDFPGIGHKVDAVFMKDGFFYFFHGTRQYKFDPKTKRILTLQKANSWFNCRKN
Chain of Matrix metalloproteinase-9 (P14780 whole entry): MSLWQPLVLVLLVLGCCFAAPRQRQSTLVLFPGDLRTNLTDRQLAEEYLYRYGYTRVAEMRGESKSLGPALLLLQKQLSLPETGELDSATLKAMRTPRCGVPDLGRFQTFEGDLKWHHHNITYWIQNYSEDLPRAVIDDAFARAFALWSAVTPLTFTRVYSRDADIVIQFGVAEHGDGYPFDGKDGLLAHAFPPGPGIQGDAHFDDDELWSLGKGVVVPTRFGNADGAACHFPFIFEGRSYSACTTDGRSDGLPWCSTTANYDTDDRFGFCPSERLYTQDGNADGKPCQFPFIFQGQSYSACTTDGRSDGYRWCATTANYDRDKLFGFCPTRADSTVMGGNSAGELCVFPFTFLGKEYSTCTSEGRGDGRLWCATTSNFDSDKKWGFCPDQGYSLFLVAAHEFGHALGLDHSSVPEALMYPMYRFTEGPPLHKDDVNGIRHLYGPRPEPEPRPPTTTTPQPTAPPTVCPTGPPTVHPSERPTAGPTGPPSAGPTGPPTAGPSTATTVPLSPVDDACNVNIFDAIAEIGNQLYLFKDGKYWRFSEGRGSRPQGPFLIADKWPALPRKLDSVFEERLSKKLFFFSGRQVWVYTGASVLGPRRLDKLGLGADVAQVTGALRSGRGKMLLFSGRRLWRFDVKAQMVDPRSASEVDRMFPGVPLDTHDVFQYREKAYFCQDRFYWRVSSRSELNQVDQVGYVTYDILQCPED

For `CC#CCOc1ccc(S(=O)(=O)C2(C(=O)NO)CCN(Cc3ccc(Cl)cc3)CC2)cc1`, the results for the inhibition in test [1], in test [4] and in [7] were 56%, 52% and 52%, respectively. Besides, the figures for the inhibition in vivo at 100 mg/kg in test [2] and in test [6] were 61% and 23%, respectively. Also, the outcome in test [3] was inactive. The compound also yielded an inhibition at 3 µM in test [5] of 66%.
With `CC#CCOc1ccc(S(=O)(=O)N2CCSC(C)(C)[C@@H]2C(=O)NO)cc1`, in [8], the outcome was inactive. This compound also displayed an inhibition in vivo at 10 mg/kg in [9] of 80%.
